Here are results for one compound from PubChem BioAssay AID504392 (Broad Institute, 2011).

Activity calls are given as the source filed them.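 Rule for the calls: active = fitted curve rising past 10% caspase activation at or below the top valid dose; inactive = activity opposite to the expected rise, or the rest.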

The nature of this assay: caspase activation in wild-type MEFs, dose response, counter-screen for Bcl2-A1 inhibitor project, cell-based, wild-type MEF, caspase luminescence, dry powder, set 2 (AID 504392). The following applies: CaspaseGlo luminescence, 3 h; series mostly up to 35 µM. Summed up: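 Assay system: wild-type mouse embryonic fibroblasts, not A1–BIM primed. Buffer or medium: RPMI-1640 growth medium with 10% FBS. Timing: 3 h compound at 37 °C, 1 h reagent at RT. Signal: luminescence with CaspaseGlo caspase reagent. Read-out: caspase activation.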
(In general: A counterscreen serves to expose hits that act by an unwanted route or on another target.)

For the compound `C/C1=C/C(=O)O[C@@H]2C[C@@H](CC[C@H](C)/C=C\CC1)O[C@@](O)(C1CSC(=O)N1)C2` (stereo partly specified), the compound was classed as inactive.
